This note sets out measurements from ChEMBL document CHEMBL1131051, “Novel combretastatin analogues effective against murine solid tumors: design and structure-activity relationships” (J Med Chem, 1998).

Assay [1] relates to Colon 26. Briefly: Antitumor activity at dose 5 mg/kg in murine colon26 cells. The assay is classed as functional, Mus musculus.
The subject of assay [2] is Colon 26. As to the kind of experiment: Growth inhibition of colon 26 adenocarcinoma cells by 50 %. The note with it: Mus musculus. The assay is classed as functional, cell-based. A digest of the protocol: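 Murine Colon 26 adenocarcinoma cells were kept in RPMI-1640 with 10% FBS. Cells were seeded at 1×10^5 cells/ml in 96-well plates and held 24 h at 37 °C in CO2. They were then exposed to a range of compound concentrations for 48 h, and viable cells were counted by MTT dye reduction. IC50 is the mean of three independent assays.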

The next assay deals with Tubulin (Bos taurus, UniProt Q6B856+Q862L2+Q862F3). Briefly: Inhibitory activity against tubulin polymerization. The assay is classed as protein assay. A digest of the protocol:
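Tubulin polymerization was started with GTP. It was followed turbidimetrically at 350 nm at 37 °C, and extent was read after 20 min incubation. IC50 was determined graphically, averaging three independent assays.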

In assay [3] the test system is Colon 26. Briefly: Antitumor activity at dose 160 mg/kg in murine colon26 cells. The assay is classed as functional, Mus musculus.
For assay [4], the system named is Lewis lung carcinoma cell line. As to the kind of experiment: Antitumor activity at dose 40 mg/kg in Lewis lung carcinoma cells (3LL) cells. The assay is classed as functional, Mus musculus. A digest of the protocol: (§1)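 Tumor fragments (5 mg) implanted sc on day 0: Colon 26 into CD2F1 mice, Colon 38 or 3LL into BD2F1 mice, HCT-15 into ICR nu/nu mice. Dosing iv on days 7, 11 and 15. On day 21, two caliper diameters were measured; tumor weight = length × width²/2. IR (%) = (1 − T/C) × 100, from mean treated versus control tumor weights.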

Assay [5] concerns MC-38. Briefly: Antitumor activity at dose 10 mg/kg in colon38 cells. It is filed as functional, Mus musculus. A digest of the protocol:
as §1

For assay [6], the system named is HCT-15. Briefly: Antitumor activity at dose 40 mg/kg in HCT-15 cells. It is filed as functional, Mus musculus. A digest of the protocol:
as §1

Assay [7] is described as follows: (§2) Antitumor activity at dose 40 mg/kg in colon26 cells. It is filed as functional, Mus musculus. In short, it runs like this:
as §1

For assay [8], the system named is Colon 26. Described as §2. The assay is classed as functional, Mus musculus. In short, it runs like this: as §1
The test system of assay [9] is Colon 26. As to the kind of experiment: Antitumor activity at dose 10 mg/kg in murine colon26 cells. The assay is classed as functional, Mus musculus. In short, it runs like this:
as §1

Assay [10] deals with MC-38. Briefly: Antitumor activity at dose 10 mg/kg in Murine colon38 cells. It is filed as functional, Mus musculus. In short, it runs like this:
as §1

In assay [11] the test system is HCT-15. Briefly: Antitumor activity at dose 10 mg/kg in HCT-15 cells. The assay is classed as functional, Mus musculus. In short, it runs like this:
as §1

Take `COc1cc(/C(C#N)=C\c2ccc(C)c(N)c2)cc(OC)c1OC.Cl`: the IR in the assay with Colon 26 [1] stood at 11%.
In the case of `COc1ccc(/C=C(/C#N)c2ccccc2)cc1N`, the half-maximal inhibitory concentration (IC50) in the assay with Colon 26 [2] came out at 36 nM; on Tubulin, 8000 nM.
Taken in the same sequence, the figures for `COc1ccc(/C=C(/CO)c2cc(OC)c(OC)c(OC)c2)cc1` were 363 nM and over 20000 nM.
In the case of `COc1cc(/C=C\c2ccc(C)c(N)c2)cc(OC)c1OC`, the half-maximal inhibitory concentration (IC50) with Colon 26 [2] came to 43.5 nM; against Tubulin, 4000 nM.
The matching figures for `COc1ccc(/C=C(\C#N)c2cc(OC)c(OC)c(OC)c2)cc1[N+](=O)[O-]`: over 3000 nM and over 20000 nM.
Taken in the same sequence, the figures for `COc1ccc(/C=C(/C#N)c2ccc(OC)c(OC)c2)cc1N` were 8.1 nM and 7000 nM.
`COc1ccc(/C=C\c2cc(OC)c(OC)c(OC)c2)cc1O` [COMBRETASTATIN A4]: in the assay with Colon 26 [2], the IC50 amounted to 18 nM. The IR in the assay with Colon 26 [3] is recorded as 31%.
In the case of `COc1ccc(/C=C(/C#N)c2cc(OC)c(OC)c(OC)c2)cc1O`, the values for the IC50 in the assay on Colon 26 [2] and at Tubulin were 23.5 nM and 5000 nM, respectively.
Taken in the same sequence, the figures for `COc1ccc(/C(C#N)=C\c2ccc(OC)c(N)c2)cc1` were 1430 nM and 9000 nM.
Taken in the same sequence, the figures for `COc1cc(/C=C\c2ccc(Cl)c(N)c2)cc(OC)c1OC` were 68.9 nM and 3000 nM.
Taken in the same sequence, the figures for `COc1ccc(/C=C(/C=O)c2cc(OC)c(OC)c(OC)c2)cc1` were 213 nM and 4000 nM.
For the compound `COc1ccc(/C=C(/C#N)c2cc(OC)c(OC)c(OC)c2)cc1[N+](=O)[O-]`, the IC50 is 135 nM in the assay on Colon 26 [2] and 5000 nM against Tubulin.
As for `COc1ccc(/C=C\c2cc(OC)c(OC)c(OC)c2)cc1N.Cl`, the IR in assay [4] was found to be 65%; in the assay with MC-38 [5] it was 72%; with HCT-15 [6], 53%; in [7], 62%; with Colon 26 [8], 69%.
In the case of `COc1ccc(/C=C(\C#N)c2cc(OC)c(OC)c(OC)c2)cc1N`, the half-inhibitory concentration (IC50) with Colon 26 [2] was 12.6 nM; against Tubulin, over 20000 nM.
With `COc1ccc(/C=C(/C[N+](C)(C)C)c2cc(OC)c(OC)c(OC)c2)cc1.[I-]`, the concentration for half-maximal inhibition (IC50) with Colon 26 [2] was over 3000 nM; on Tubulin, over 20000 nM.
The matching figures for `COc1cc(/C(C#N)=C/c2ccc(C)c(N)c2)cc(OC)c1OC`: 722 nM and over 20000 nM.
Taken in the same sequence, the figures for `COc1ccc(/C(C#N)=C\c2cc(OC)c(OC)c(OC)c2)cc1N` were 235 nM and 5000 nM.
For the compound `COc1ccc(/C=C(/C#N)c2cc(OC)c(OC)c(OC)c2)cc1N.Cl`, the IR in assay [4] is on record as 59%; with Colon 26 [9], 77%; with MC-38 [10], 75%; with HCT-15 [11], 28%.
The compound `COc1ccc(/C=C\c2cc(OC)c(OC)c(OC)c2)cc1N` showed a concentration for half-maximal inhibition (IC50) in the assay on Colon 26 [2] of 5.1 nM.
For `COc1cc(/C(C#N)=C\c2ccc(Cl)c(N)c2)cc(OC)c1OC.Cl`, the IR in the assay on Colon 26 [1] is -23%.
As for `COc1ccc(/C=C(\C#N)c2cc(OC)c(OC)c(OC)c2)cc1`, the figures for the IC50 in the assay on Colon 26 [2] and at Tubulin were 63.7 nM and over 20000 nM, respectively.
Taken in the same sequence, the figures for `COc1ccc(/C=C(/CN)c2cc(OC)c(OC)c(OC)c2)cc1` were over 3000 nM and over 20000 nM.
Taken in the same sequence, the figures for `COc1ccc(CC(C#N)c2cc(OC)c(OC)c(OC)c2)cn1` (stereo unspecified) were over 3000 nM and over 20000 nM.
In the assay with Colon 26 [2], `COc1ccc(/C(=C\c2cc(OC)c(OC)c(OC)c2)C(N)=O)cc1N` displayed an IC50 of 223 nM. In other words, the sub-micromolar range.
Take `COc1ccc(/C=C(/C(N)=O)c2cc(OC)c(OC)c(OC)c2)cc1N`: the IC50 was 195 nM in the assay with Colon 26 [2] and 3000 nM against Tubulin.
Taken in the same sequence, the figures for `COc1ccc(/C=C(/C#N)c2cc(OC)c(OC)c(OC)c2)cn1` were 2370 nM and over 20000 nM.
The matching figures for `COc1ccc(/C=C(/C#N)c2cc(OC)c(OC)c(OC)c2)cc1N`: 5.9 nM and 10000 nM.
The matching figures for `COc1ccc(/C=C(/C#N)c2cc(OC)c(OC)c(OC)c2)cc1NC(C)=O`: 18.3 nM and 10000 nM.
For `COc1cc(/C=C\c2ccc(C)c(N)c2)cc(OC)c1OC.Cl`, in the assay on Colon 26 [8], the IR was 62%.
With `COc1ccc(/C=C(/C#N)c2cc(OC)c(OC)c(OC)c2)cc1`, the results for the IC50 in the assay with Colon 26 [2] and on Tubulin were 18 nM and 6000 nM, respectively.
The matching figures for `COc1cc(/C(C#N)=C\c2ccc(C)c(N)c2)cc(OC)c1OC`: 61.7 nM and 10000 nM.
Taken in the same sequence, the figures for `COc1ccc(CC(C#N)c2cc(OC)c(OC)c(OC)c2)cc1N` (stereo unspecified) were 22.5 nM and 7000 nM.
The matching figures for `COc1cc(/C(C#N)=C\c2ccc(Cl)c(N)c2)cc(OC)c1OC`: 58.1 nM and 6000 nM.
